Columns and labels:
Format in all cases: functional
[1] = system: MCF7; assay: Growth inhibition of human MCF7 cells at 10 uM after 48 hrs by sulforhodamine B assay; details: MCF7, 48 h, read-out: GI
Summary of the method: (§1)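 Single-dose screen at 10 µM across the NCI 60 panel. Cells in RPMI 1640 with 5% FBS and 2 mM L-glutamine, plated at 5000–40,000/well and preincubated 24 h at 37 °C, 5% CO2. Drug in DMSO, 48 h exposure. Fixed with TCA, stained with SRB, A515 read. Percent growth is taken relative to untreated control, and inhibition is 100 minus growth.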

[2] = system: NCI-H226; assay: Growth inhibition of human NCI-H226 cells at 10 uM after 48 hrs by sulforhodamine B assay; details: NCI-H226, 48 h, read-out: GI; summary of the method: as §1
[3] = system: IGROV-1; assay: Growth inhibition of human IGROV1 cells at 10 uM after 48 hrs by sulforhodamine B assay; details: IGROV-1, 48 h, read-out: GI; summary of the method: as §1
[4] = system: SW-620; assay: Growth inhibition of human SW620 cells at 10 uM after 48 hrs by sulforhodamine B assay; details: SW-620, 48 h, read-out: GI; summary of the method: as §1
[5] = system: SF-268; assay: Growth inhibition of human SF268 cells at 10 uM after 48 hrs by sulforhodamine B assay; details: SF-268, 48 h, read-out: GI; summary of the method: as §1
[6] = system: A549; assay: Growth inhibition of human A549/ATCC cells at 10 uM after 48 hrs by sulforhodamine B assay; details: A549, 48 h, read-out: GI
Summary of the method: (§2)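 Single-dose NCI-60 prescreen at 10 µM for 48 h at 37 °C and 5% CO2, using cells grown in RPMI 1640 with 5% FBS and 2 mM glutamine. Protein was measured by SRB after TCA fixation: 10% final for adherent lines, 16% for suspension lines. Absorbance was read at 515 nm. Percent growth inhibition was obtained by subtracting percent growth from 100.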

[7] = system: MDA-MB-231; assay: Growth inhibition of human MDA-MB-231 cells at 10 uM after 48 hrs by sulforhodamine B assay; details: MDA-MB-231, 48 h, read-out: GI; summary of the method: as §1
[8] = system: NCI-H522; assay: Growth inhibition of human NCI-H522 cells at 10 uM after 48 hrs by sulforhodamine B assay; details: NCI-H522, 48 h, read-out: GI; summary of the method: as §1
[9] = system: KM12; assay: Growth inhibition of human KM12 cells at 10 uM after 48 hrs by sulforhodamine B assay; details: KM12, 48 h, read-out: GI; summary of the method: as §1
[10] = system: CAKI-1; assay: Growth inhibition of human CAKI-1 cells at 10 uM after 48 hrs by sulforhodamine B assay; details: CAKI-1, 48 h, read-out: GI; summary of the method: as §2
[11] = system: COLO 205; assay: Growth inhibition of human COLO205 cells at 10 uM after 48 hrs by sulforhodamine B assay; details: COLO 205, 48 h, read-out: GI; summary of the method: as §2
[12] = system: SK-MEL-28; assay: Growth inhibition of human SK-MEL-28 cells at 10 uM after 48 hrs by sulforhodamine B assay; details: SK-MEL-28, 48 h, read-out: GI; summary of the method: as §1
[13] = Growth inhibition of human NCI-ADR-RES cells at 10 uM after 48 hrs by sulforhodamine B assay; details: read-out: GI; summary of the method: as §1
[14] = system: CCRF-CEM; assay: Growth inhibition of human CCRF-CEM cells at 10 uM after 48 hrs by sulforhodamine B assay; details: read-out: GI; summary of the method: as §2
[15] = system: SF-295; assay: Growth inhibition of human SF295 cells at 10 uM after 48 hrs by sulforhodamine B assay; details: SF-295, 48 h, read-out: GI; summary of the method: as §1
[16] = system: HCT-15; assay: Growth inhibition of human HCT15 cells at 10 uM after 48 hrs by sulforhodamine B assay; details: HCT-15, 48 h, read-out: GI
Summary of the method: (§3)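 NCI-60 one-dose primary screen at a single 10 µM concentration. Cells in RPMI 1640 with 5% FBS, preincubated 24 h at 37 °C, 5% CO2. Drug exposure 48 h, then TCA fixation, SRB staining and absorbance at 515 nm. Percent growth calculated against time-zero and untreated control wells, then converted to percent growth inhibition.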

[17] = system: NCI-H460; assay: Growth inhibition of human NCI-H460 cells at 10 uM after 48 hrs by sulforhodamine B assay; details: NCI-H460, 48 h, read-out: GI; summary of the method: as §1
[18] = Growth inhibition of human EKVX cells at 10 uM after 48 hrs by sulforhodamine B assay; details: read-out: GI; summary of the method: as §3
[19] = system: M14; assay: Growth inhibition of human M14 cells at 10 uM after 48 hrs by sulforhodamine B assay; details: M14, 48 h, read-out: GI; summary of the method: as §1
[20] = system: T47D; assay: Growth inhibition of human T47D cells at 10 uM after 48 hrs by sulforhodamine B assay; details: read-out: GI; summary of the method: as §1
[21] = system: HL-60(TB); assay: Growth inhibition of human HL-60(TB) cells at 10 uM after 48 hrs by sulforhodamine B assay; details: HL-60, 48 h, read-out: GI
Summary of the method: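 Single-dose NCI-60 primary screen at 10 µM, 48 h exposure, SRB read-out. Growth percentage of treated versus untreated cells was recorded and given as percent inhibition by subtraction.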

[22] = system: RPMI-8226; assay: Growth inhibition of human RPMI8226 cells at 10 uM after 48 hrs by sulforhodamine B assay; details: RPMI-8226, 48 h, read-out: GI; summary of the method: as §1
[23] = system: SK-MEL-2; assay: Growth inhibition of human SK-MEL-2 cells at 10 uM after 48 hrs by sulforhodamine B assay; details: SK-MEL-2, 48 h, read-out: GI; summary of the method: as §1
[24] = system: BT-549; assay: Growth inhibition of human BT549 cells at 10 uM after 48 hrs by sulforhodamine B assay; details: BT-549, 48 h, read-out: GI; summary of the method: as §2
[25] = system: SNB-75; assay: Growth inhibition of human SNB75 cells at 10 uM after 48 hrs by sulforhodamine B assay; details: SNB-75, 48 h, read-out: GI; summary of the method: as §1
[26] = system: RPMI-8226; assay: Growth inhibition of human RPMI8226 cells assessed as cell growth at 10^-4 M after 48 hrs by sulforhodamine B assay; details: RPMI-8226, 48 h, read-out: Activity
[27] = system: HCT-116; assay: Growth inhibition of human HCT116 cells assessed as cell growth at 10^-6 M after 48 hrs by sulforhodamine B assay; details: HCT-116, 48 h, read-out: Activity
Summary of the method: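 Five-dose screen at NCI. Cells in RPMI 1640 with 5% FBS and 2 mM L-glutamine, seeded at 5000–40,000 cells/well and grown 24 h at 37 °C, 5% CO2 before dosing, with time-zero plates TCA-fixed. Drug diluted from DMSO stock to 0.01, 0.1, 1, 10 and 100 µM final, 48 h. Cells fixed with cold TCA (10% final), stained with 0.4% SRB and read at 515 nm. Percent growth from Tz, control and test absorbances; GI50, TGI and LC50 from dose-response curves.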

SMILES | inhibition of growth at 10 µM [1] | inhibition of growth at 10 µM [2] | inhibition of growth at 10 µM [3] | inhibition of growth at 10 µM [4] | inhibition of growth at 10 µM [5] | inhibition of growth at 10 µM [6] | inhibition of growth at 10 µM [7] | inhibition of growth at 10 µM [8] | inhibition of growth at 10 µM [9] | inhibition of growth at 10 µM [10] | inhibition of growth at 10 µM [11] | inhibition of growth at 10 µM [12] | inhibition of growth at 10 µM [13] | inhibition of growth at 10 µM [14] | inhibition of growth at 10 µM [15] | inhibition of growth at 10 µM [16] | inhibition of growth at 10 µM [17] | inhibition of growth at 10 µM [18] | inhibition of growth at 10 µM [19] | inhibition of growth at 10 µM [20] | also measured
O=C(NS(=O)(=O)c1ccc2nc(-c3ccccc3)c(-c3ccccc3)nc2c1)c1ccccc1 | 22.9% | 62% | 16.5% | 17.4% | 6.89% | 21.1% | 28.5% | 23.5% | 21% | 7.22% | 19.5% | 7.63% | 27.5% | 41.3% | 21% | 44.9% | 32% | 26.5% | 2.45% | 57.5% | inhibition of growth at 10 µM [21]: 49.4%; inhibition of growth at 10 µM [22]: 58.5%; inhibition of growth at 10 µM [23]: 15.8%; inhibition of growth at 10 µM [24]: 7.67%; inhibition of growth at 10 µM [25]: 34.7%
O=S(=O)(Nc1cccc2ccccc12)c1ccc2nc(-c3ccccc3)c(-c3ccccc3)nc2c1 | 23% | 44% | 1.78% | 26.8% | 2.78% | 15.3% | 38.7% | 47.8% | 29.9% | 3.34% | 27.9% | 5.98% | 22.6% | 58.3% | 3.88% | 34.3% | 23.6% | 71.2% | 2.23% | 49.4% | inhibition of growth at 10 µM [21]: 71%; inhibition of growth at 10 µM [22]: 44.3%; inhibition of growth at 10 µM [23]: 14.9%; inhibition of growth at 10 µM [24]: 32.6%; inhibition of growth at 10 µM [25]: 39.9%
O=S(=O)(Nc1ccc(Cl)cc1)c1ccc2nc(-c3ccccc3)c(-c3ccccc3)nc2c1 | 47.7% | -2.45% | 20.8% | 30.3% | 14.1% | 41.9% | 54.3% | 50.8% | 38.7% | 33.9% | 26.6% | 14.6% | 55.2% | 61.9% | 40.7% | 44.7% | 47.1% | 57.8% | 31% | 72.1% | growth at 100 µM [26]: 40%; growth at 1 µM [27]: 80%; inhibition of growth at 10 µM [21]: 66.7%; inhibition of growth at 10 µM [22]: 86%; inhibition of growth at 10 µM [23]: 23.9%; inhibition of growth at 10 µM [24]: 77.8%; inhibition of growth at 10 µM [25]: 45.1%
O=S(=O)(Nc1ccccn1)c1ccc2nc(-c3ccccc3)c(-c3ccccc3)nc2c1 | 65.9% | -1.38% | 31.8% | 47.9% | 27.6% | 54.7% | 80.1% | 65.6% | 61.5% | 54.1% | 54.2% | 30.3% | 73.2% | 70.7% | 76.8% | 62.4% | 63.4% | 80.8% | 62.8% | 81.1% | growth at 100 µM [26]: 27%; growth at 1 µM [27]: 75%; inhibition of growth at 10 µM [21]: 80.7%; inhibition of growth at 10 µM [22]: 89.9%; inhibition of growth at 10 µM [23]: 39.3%; inhibition of growth at 10 µM [24]: 80.2%; inhibition of growth at 10 µM [25]: 61.8%

— ChEMBL document CHEMBL2407075, “Sulphonamido-quinoxalines: search for anticancer agent” (Eur J Med Chem, 2013)
